Test results: ChEMBL document CHEMBL1122987, “Synthesis and central dopaminergic effects of N-(4,6-dimethyl-2-pyridinyl)benzamides” (1985)

What was measured:
Mus musculus [1] = organism: Mus musculus; experiment: Antipsychotic effect was tested against motility scores in reserpinized mice at a control value of 11; assay type: functional
Mus musculus [2] = organism: Mus musculus; experiment: Antipsychotic effect was tested against motility scores in naive mice at a control value of 815; assay type: functional
Mus musculus [3] = organism: Mus musculus; experiment: Motility against number of interrupted beams in 1 hour in reserpine treated mice by 9 determinations.; assay type: functional
Rattus norvegicus [4] = organism: Rattus norvegicus; experiment: Compound was evaluated for the homovanillic acid levels of rats limbic system by 15 determinations; assay type: functional
In short: (§1)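 Male Wistar C.F. rats (200 ± 20 g); limbic system dissected 5 h post-dose, HVA extracted and determined by fluorimetry (µg/g tissue). Vehicle controls received acacia gum aqueous suspension; means ± SEM, Student's t test.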

Rattus norvegicus [5] = organism: Rattus norvegicus; experiment: Compound was evaluated for the homovanillic acid levels of rats corpus striata by 14 determinations; assay type: functional
In short: (§2)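 Male Wistar C.F. rats (200 ± 20 g); corpus striatum removed 5 h after dosing, HVA extracted from tissue and measured fluorimetrically, expressed as µg/g. Controls got acacia gum suspension; means ± SEM, Student's t test vs controls.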

Mus musculus [6] = organism: Mus musculus; experiment: Motility against number of interrupted beams in 1 hr in reserpine & apomorphine treated mice by 21 determinations; assay type: functional
In short: (§3)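 Mice reserpinized (10 mg/kg ip), then apomorphine 2 mg/kg ip given 20 h later; benzamide dosed 1 h before apomorphine. Individual photocell beam interruptions recorded for 60 min after apomorphine. Controls received acacia gum aqueous suspension; means ± SEM, Student's t test vs controls.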

Mus musculus [7] = organism: Mus musculus; experiment: Motility against number of interrupted beams in 1 hour in naive mice by 10 determinations; assay type: functional
Mus musculus [8] = organism: Mus musculus; experiment: Motility against number of interrupted beams in 1 hour in naive mice by 9 determinations; assay type: functional
Rattus norvegicus [9] = organism: Rattus norvegicus; experiment: Compound was evaluated for the homovanillic acid levels of rats corpus striata by 7 determinations; assay type: functional; in short: as §2
Mus musculus [10] = organism: Mus musculus; experiment: Motility against number of interrupted beams in 1 hr in reserpine & apomorphine treated mice by 9 determinations; assay type: functional; in short: as §3
Rattus norvegicus [11] = organism: Rattus norvegicus; experiment: Compound was evaluated for the homovanillic acid levels of rats limbic system by 7 determinations; assay type: functional; in short: as §1
Mus musculus [12] = organism: Mus musculus; experiment: Motility against number of interrupted beams in 1 hour in reserpine treated mice by 4 determinations; assay type: functional
Mus musculus [13] = organism: Mus musculus; experiment: Antipsychotic effect was tested against motility scores in reserpinized mice at a control value of 11; toxic; assay type: functional, organism-based
Rattus norvegicus [14] = organism: Rattus norvegicus; experiment: Compound was evaluated for the homovanillic acid levels of rats Corpus striata by 7 determinations; assay type: functional; in short: as §2
Rattus norvegicus [15] = organism: Rattus norvegicus; experiment: Compound was evaluated for the homovanillic acid levels of rats limbic system by 6 determinations; assay type: functional; in short: as §1
Mus musculus [16] = organism: Mus musculus; experiment: Motility against number of interrupted beams in 1 hr in reserpine & apomorphine treated mice by 11 determinations; assay type: functional; in short: as §3
Mus musculus [17] = organism: Mus musculus; experiment: Motility against number of interrupted beams in 1 hour in reserpine treated mice by 4 determinations.; assay type: functional
Rattus norvegicus [18] = organism: Rattus norvegicus; experiment: Compound was evaluated for the homovanillic acid levels of rats corpus striata by 11 determinations; assay type: functional; in short: as §2
Mus musculus [19] = organism: Mus musculus; experiment: Motility against number of interrupted beams in 1 hr in reserpine & apomorphine treated mice by 10 determinations; assay type: functional; in short: as §3
Mus musculus [20] = organism: Mus musculus; experiment: Motility of the Compound was tested against number of interrupted beams in 1 hr in reserpine & apomorphine treated mice by 12 determinations; assay type: functional; in short: as §3
Rattus norvegicus [21] = organism: Rattus norvegicus; experiment: Compound was evaluated for the homovanillic acid levels of rats limbic system by 8 determinations; assay type: functional; in short: as §1
Mus musculus [22] = organism: Mus musculus; experiment: Motility of the Compound was tested against number of interrupted beams in 1 hour in naive mice by 10 determinations; assay type: functional
Mus musculus [23] = organism: Mus musculus; experiment: Motility against number of interrupted beams in 1 hour in reserpine treated mice by 13 determinations; assay type: functional
Mus musculus [24] = organism: Mus musculus; experiment: Motility against number of interrupted beams in 1 hour in naive mice by 15 determinations; assay type: functional
Rattus norvegicus [25] = organism: Rattus norvegicus; experiment: Compound was evaluated for the homovanillic acid levels of rats corpus striata by 18 determinations; assay type: functional; in short: as §2
Rattus norvegicus [26] = organism: Rattus norvegicus; experiment: Compound was evaluated for the homovanillic acid levels of rats limbic system by 17 determinations; assay type: functional; in short: as §1
Mus musculus [27] = organism: Mus musculus; experiment: Motility of the Compound was tested against number of interrupted beams in 1 hour in reserpine treated mice by 8 determinations; assay type: functional
Mus musculus [28] = organism: Mus musculus; experiment: Motility of the Compound was tested against number of interrupted beams in 1 hr in reserpine & apomorphine treated mice by 14 determinations; assay type: functional; in short: as §3
Rattus norvegicus [29] = organism: Rattus norvegicus; experiment: Compound Evaluated for the homovanillic acid levels of rats limbic system by 12 determinations; assay type: functional; in short: as §1
Rattus norvegicus [30] = organism: Rattus norvegicus; experiment: Compound Evaluated for the homovanillic acid levels of rats corpus striata by 12 determinations; assay type: functional; in short: as §2
Mus musculus [31] = organism: Mus musculus; experiment: Motility against number of interrupted beams in 1 hour in naive mice by 13 determinations; assay type: functional

Row | SMILES | Motility (Mus musculus [1]) | Motility (Mus musculus [2]) | other results
1 | Cc1cc(C)nc(NC(=O)c2ccc(Cl)cc2)c1 | 72 | 630 | Motility (Mus musculus [3]): 73.4; HVA level (Rattus norvegicus [4]): 0.355 µg/g; HVA level (Rattus norvegicus [5]): 0.644 µg/g; Motility (Mus musculus [6]): 577; Motility (Mus musculus [7]): 619
2 | Cc1cc(C)nc(NC(=O)c2ccc(F)cc2)c1 | 113 | 291 | Motility (Mus musculus [8]): 299; HVA level (Rattus norvegicus [9]): 0.667 µg/g; Motility (Mus musculus [10]): 491; HVA level (Rattus norvegicus [11]): 0.194 µg/g; Motility (Mus musculus [12]): 118.2
3 | COc1ccccc1C(=O)Nc1cc(C)cc(C)n1 | 7 | 646 | –
4 | Cc1cc(C)nc(NC(=O)c2ccc(Br)cc2)c1 | 0 | 797 | –
5 | COc1cccc(C(=O)Nc2cc(C)cc(C)n2)c1 | 0 | 822 | –
6 | Cc1cc(C)nc(NC(=O)c2ccc([N+](=O)[O-])cc2)c1 | 0 | 746 | –
7 | Cc1cc(C)nc(N(C)C(=O)c2ccccc2)c1 | – | 796 | Motility (Mus musculus [13]): Toxic
8 | CSc1ccc(C(=O)Nc2cc(C)cc(C)n2)cc1 | 0 | 770 | –
9 | COc1ccc(Cl)cc1C(=O)Nc1cc(C)cc(C)n1 | 19 | 748 | –
10 | Cc1cc(C)nc(NC(=O)c2cccc(Br)c2)c1 | 21 | 826 | –
11 | COc1ccc(C(=O)Nc2cc(C)cc(C)n2)cc1 | 0 | 456 | –
12 | Cc1cc(C)nc(NC(=O)c2ccccc2Cl)c1 | 4 | 875 | –
13 | Cc1cc(C)nc(NC(=O)c2cccc(C(F)(F)F)c2)c1 | 4 | 661 | –
14 | CCCN(C(=O)c1ccccc1)c1cc(C)cc(C)n1 | 8 | 780 | –
15 | CCS(=O)(=O)c1ccc(OC)c(C(=O)Nc2cc(C)cc(C)n2)c1 | 16 | 841 | –
16 | Cc1cccc(C(=O)Nc2cc(C)cc(C)n2)c1 | 0 | 505 | –

Row | SMILES | Motility (Mus musculus [1]) | Motility (Mus musculus [2]) | other results
17 | CC(=O)Nc1ccc(C(=O)Nc2cc(C)cc(C)n2)cc1 | 12 | 522 | –
18 | CCOc1ccc(C(=O)Nc2cc(C)cc(C)n2)cc1 | 4 | 552 | –
19 | COc1ccc(S(C)(=O)=O)cc1C(=O)Nc1cc(C)cc(C)n1 | 2 | 755 | –
20 | CC(=O)Nc1cccc(C(=O)Nc2cc(C)cc(C)n2)c1 | 8 | 777 | –
21 | CCN(C(=O)c1ccccc1)c1cc(C)cc(C)n1 | 31 | 914 | –
22 | CCN1CCCC1CNC(=O)c1cc(S(=O)(=O)CC)ccc1OC (stereo unspecified) [SULTOPRIDE] | – | – | HVA level (Rattus norvegicus [14]): 1.898 µg/g; HVA level (Rattus norvegicus [15]): 0.493 µg/g; Motility (Mus musculus [16]): 152; Motility (Mus musculus [7]): 135
23 | Cc1cc(C)nc(NC(=O)c2cccc(N)c2)c1 | 4 | 652 | –
24 | Cc1cc(C)nc(NC(=O)c2ccccc2O)c1 | 0 | 747 | –
25 | Cc1cc(C)nc(NC(=O)c2ccc(N)cc2)c1 | 9 | 337 | Motility (Mus musculus [17]): 0; HVA level (Rattus norvegicus [18]): 0.308 µg/g; Motility (Mus musculus [19]): 385; HVA level (Rattus norvegicus [11]): 0.268 µg/g; Motility (Mus musculus [7]): 439
26 | CCN(CC)CCNC(=O)c1cc(Cl)c(N)cc1OC [METOCLOPRAMIDE] | – | – | Motility (Mus musculus [20]): 63; HVA level (Rattus norvegicus [21]): 0.618 µg/g; Motility (Mus musculus [22]): 126; HVA level (Rattus norvegicus [9]): 2.531 µg/g
27 | CCN(C(=O)c1cccc(Cl)c1)c1cc(C)cc(C)n1 | 21 | 941 | –
28 | Cc1cc(C)nc(NC(=O)c2cccc(Cl)c2)c1 | 52 | 617 | Motility (Mus musculus [23]): 41.2; Motility (Mus musculus [24]): 577; HVA level (Rattus norvegicus [25]): 0.396 µg/g; HVA level (Rattus norvegicus [26]): 0.141 µg/g; Motility (Mus musculus [16]): 727
29 | CCN(C(=O)c1ccc(F)cc1)c1cc(C)cc(C)n1 | 29 | 965 | –
30 | Cc1cc(C)nc(NC(=O)c2cccc([N+](=O)[O-])c2)c1 | 15 | 634 | –
31 | Cc1cc(C)nc(NC(=O)c2ccccc2)c1 | 83 | 450 | Motility (Mus musculus [27]): 85.1; Motility (Mus musculus [28]): 642; HVA level (Rattus norvegicus [29]): 0.297 µg/g; HVA level (Rattus norvegicus [30]): 0.504 µg/g; Motility (Mus musculus [31]): 427
